One data set deals with Col2. Description: Cytotoxicity against human Col2 cells. In kind it is functional. Conditions: read-out: ED50 (the source's name).
The nature of data set [1]: Cytotoxicity against human telomerase reverse transcriptase expressing RPE1 cells. It counts as cell-based, TERT-RPE1. Conditions: read-out: ED50 (the source's name).
The nature of data set [2]: Cytotoxicity against HUVEC. In kind it is cell-based. Conditions: human, read-out: ED50 (the source's name).
Data set [3] concerns KB. Description: Cytotoxicity against human KB cells. In kind it is functional. To be noted: read-out: ED50 (the source's name).
Data set [4] relates to LNCaP. Nature of the data set: Cytotoxicity against human LNCAP cells. To be noted: read-out: ED50 (the source's name). In kind it is functional.
In data set [5] the test system is Lu1. Description: Cytotoxicity against human Lu1 cells. It counts as functional. To be noted: read-out: ED50 (the source's name).
The test system of data set [6] is LNCaP. Nature of the data set: Inhibition of human LNCAP cells propagated in hollow fibers via intraperitoneal site of NCr nu/nu mouse at 10 to 40 mg/kg, ip once daily after 7 days of implantation relative to control. It counts as functional. Conditions: dose mg/kg 10-40. An outline of the steps:
(§1)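 Hollow fiber assay in mice with KB, LNCaP and Lu1 cells, with fibers placed at intraperitoneal and subcutaneous sites. Compound given ip at 10, 20 and 40 mg/kg. Read-out was percent growth inhibition of the cells at each site versus control, and body weight of the mice was monitored.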

The test system of data set [7] is LNCaP. Description: Inhibition of human LNCAP cells propagated in hollow fibers via subcutaneous site of NCr nu/nu mouse at 10 to 40 mg/kg, ip once daily after 7 days of implantation relative to control. It counts as functional. Conditions: dose mg/kg 10-40. The essentials:
as §1

The subject of data set [8] is KB. Nature of the data set: Inhibition of human KB cells propagated in hollow fibers via subcutaneous site of NCr nu/nu mouse at 10 to 40 mg/kg, ip once daily after 7 days of implantation relative to control. Conditions: dose mg/kg 10-40. It counts as functional. An outline of the steps:
as §1

Data set [9] deals with Lu1. Description: Inhibition of human Lu1 cells propagated in hollow fibers via intraperitoneal site of NCr nu/nu mouse at 10 to 40 mg/kg, ip once daily after 7 days of implantation relative to control. In kind it is functional, organism-based. The essentials:
as §1

In data set [10] the test system is Lu1. Nature of the data set: Inhibition of human Lu1 cells propagated in hollow fibers via subcutaneous site of NCr nu/nu mouse at 10 to 40 mg/kg, ip once daily after 7 days of implantation relative to control. In kind it is functional. Conditions: dose mg/kg 10-40. The essentials: as §1
The next data set has as its system P388. Nature of the data set: In vivo growth inhibition of mouse P388 cells at 135 mg/kg, ip relative to control. In kind it is functional. Conditions: route intraperitoneal. The essentials: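 Mouse P-388 leukemia model run under a standard protocol. Compound given intraperitoneally at 135 mg/kg/injection, and activity was expressed as T/C value (%).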

≈ marks a conversion by molar mass, not a printed value. Calls of active or inactive are those of the source. The rule behind the calls is not given here. Some results are limits rather than exact numbers.

For the molecule `C=CCCC(=O)Oc1cc(-c2oc3cc(OC)c(OC)c(OC(=O)CCC=C)c3c(=O)c2OC)ccc1OC`, the EC50 turned out to be 15 mg/L (≈ 27.9 µM) in the data set on Col2, 0.6 mg/L (≈ 1.11 µM) in the data set with KB [3], 0.7 mg/L (≈ 1.3 µM) in the data set on LNCaP [4] and 1.4 mg/L (≈ 2.6 µM) in the data set on Lu1 [5]. Further, the CC50 in data set [1] came out at 0.6 mg/L (≈ 1.11 µM); in data set [2] it was 5.5 mg/L (≈ 10.2 µM).

Turning to `COc1ccc(-c2oc3cc(OC)c(OC)c(O)c3c(=O)c2OC)cc1O` [CASTICIN], the EC50 in the data set with Col2 worked out at 12.7 mg/L (≈ 33.9 µM); in the data set with KB [3], 0.2 mg/L (≈ 0.534 µM); in the data set with LNCaP [4], 0.5 mg/L (≈ 1.34 µM); with Lu1 [5], 0.8 mg/L (≈ 2.14 µM). For the same molecule, the figures for the CC50 in [1] and in data set [2] were 0.2 mg/L (≈ 0.534 µM) and 0.6 mg/L (≈ 1.6 µM), respectively.

As for `COc1ccc(-c2oc3cc(OC)c(OC)c(O)c3c(=O)c2OC)cc1OC(=O)c1ccccc1`, the EC50 was above 20 mg/L in the data set on Col2, above 20 mg/L in the data set with KB [3], above 20 mg/L in the data set on LNCaP [4] and 16.5 mg/L (≈ 34.5 µM) in the data set on Lu1 [5]. The figures for the CC50 in data set [1] and in data set [2] were 3.6 mg/L (≈ 7.52 µM) and 20 mg/L (≈ 41.8 µM), respectively.

In the case of `CCC(=O)Oc1cc(-c2oc3cc(OC)c(OC)c(OC(=O)CC)c3c(=O)c2OC)ccc1OC`, the EC50 in the data set on Col2 is above 20 mg/L; in the data set with KB [3], 0.6 mg/L (≈ 1.23 µM); in the data set on LNCaP [4] it was 0.4 mg/L (≈ 0.822 µM); with Lu1 [5], 1 mg/L (≈ 2.06 µM). Also, the values for the CC50 in data set [1] and in [2] were 0.5 mg/L (≈ 1.03 µM) and 6.5 mg/L (≈ 13.4 µM), respectively.

Usually T/C stands for the result in the treated group divided by that in the control group, in per cent. In the case of `CCCCCC(=O)Oc1cc(-c2oc3cc(OC)c(OC)c(OC(=O)CCCCC)c3c(=O)c2OC)ccc1OC`, the EC50 in the data set on Col2 is above 20 mg/L; in the data set on KB [3] it was 0.5 mg/L (≈ 0.876 µM); with LNCaP [4], 0.5 mg/L (≈ 0.876 µM); with Lu1 [5], 0.7 mg/L (≈ 1.23 µM). The CC50 turned out to be 0.4 mg/L (≈ 0.701 µM) in [1] and 11.1 mg/L (≈ 19.5 µM) in [2]. The “inhibition (INH)” value in the data set with LNCaP [6], with LNCaP [7], in the data set on KB [8] and in the data set on Lu1 [10] was 0% each time. Further, the outcome with Lu1 [9] was inactive. Further, the T/C in the data set with P388 stood at 100%.

For `COc1ccc(-c2oc3cc(OC)c(OC)c(OC(=O)c4ccccc4)c3c(=O)c2OC)cc1OC(=O)c1ccccc1`, the EC50 was above 20 mg/L in the data set with Col2, above 20 mg/L in the data set on KB [3], above 20 mg/L in the data set on LNCaP [4] and 6.5 mg/L (≈ 11.2 µM) in the data set with Lu1 [5]. The CC50 in data set [1] was 4.3 mg/L (≈ 7.38 µM); in data set [2] it was above 20 mg/L.

On to `CCCC(=O)Oc1cc(-c2oc3cc(OC)c(OC)c(OC(=O)CCC)c3c(=O)c2OC)ccc1OC`, for which the EC50 was 11.7 mg/L (≈ 22.7 µM) in the data set on Col2, 0.5 mg/L (≈ 0.972 µM) in the data set on KB [3], 0.8 mg/L (≈ 1.55 µM) in the data set on LNCaP [4] and 1.7 mg/L (≈ 3.3 µM) in the data set on Lu1 [5]. In addition, the figures for the CC50 in data set [1] and in data set [2] were 0.6 mg/L (≈ 1.17 µM) and above 20 mg/L, respectively.

Turning to `COc1ccc(-c2oc3cc(OC)c(OC)c(OC(C)=O)c3c(=O)c2OC)cc1OC(C)=O`, the EC50 came to 15.9 mg/L (≈ 34.7 µM) in the data set with Col2, 0.2 mg/L (≈ 0.436 µM) with KB [3], 0.1 mg/L (≈ 0.218 µM) in the data set on LNCaP [4] and 0.7 mg/L (≈ 1.53 µM) in the data set with Lu1 [5]. Moreover, the figures for the CC50 in data set [1] and in data set [2] were 0.4 mg/L (≈ 0.873 µM) and 0.1 mg/L (≈ 0.218 µM), respectively.

On to `COc1ccc(-c2oc3cc(OC)c(OC)c(OC)c3c(=O)c2OC)cc1OC` [HEXAMETHOXYFLAVONE], for which the EC50 with Col2, in the data set on KB [3], with LNCaP [4] and in the data set with Lu1 [5] was above 20 mg/L throughout. Also, the CC50 in data set [1] and in [2] was above 20 mg/L throughout.

The values above are taken from ChEMBL document CHEMBL1146542, “Cytotoxic flavone analogues of vitexicarpin, a constituent of the leaves of Vitex negundo” (J Nat Prod, 2003).
